Measurements: ChEMBL document CHEMBL3232944 (Bioorg Med Chem Lett, 2014)

Assays:
RAW264.7 = experiment: Cytotoxicity against mouse RAW264.7 cells assessed as cell viability at >10 uM after 24 hrs by MTT assay in presence of LPS; format: cell-based; details: raw264.7, 24 h
How it was run: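 RAW 264.7 cells plated at 10⁵ cells/well, exposed to various concentrations of compound in the presence of LPS for 24 h. Viability read by colorimetric MTT assay. At least three independent experiments.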

[1] = molecular target: T1, Prostaglandin G/H synthase 1 (Ovis aries, UniProt P05979); experiment: Inhibition of ovine COX-1 assessed as decrease in PGH2 production using arachidonic acid as substrate treated with enzyme for 10 mins prior to substrate challenge for 2 mins by enzyme immunoassay
T1 sequence (P05979 whole entry): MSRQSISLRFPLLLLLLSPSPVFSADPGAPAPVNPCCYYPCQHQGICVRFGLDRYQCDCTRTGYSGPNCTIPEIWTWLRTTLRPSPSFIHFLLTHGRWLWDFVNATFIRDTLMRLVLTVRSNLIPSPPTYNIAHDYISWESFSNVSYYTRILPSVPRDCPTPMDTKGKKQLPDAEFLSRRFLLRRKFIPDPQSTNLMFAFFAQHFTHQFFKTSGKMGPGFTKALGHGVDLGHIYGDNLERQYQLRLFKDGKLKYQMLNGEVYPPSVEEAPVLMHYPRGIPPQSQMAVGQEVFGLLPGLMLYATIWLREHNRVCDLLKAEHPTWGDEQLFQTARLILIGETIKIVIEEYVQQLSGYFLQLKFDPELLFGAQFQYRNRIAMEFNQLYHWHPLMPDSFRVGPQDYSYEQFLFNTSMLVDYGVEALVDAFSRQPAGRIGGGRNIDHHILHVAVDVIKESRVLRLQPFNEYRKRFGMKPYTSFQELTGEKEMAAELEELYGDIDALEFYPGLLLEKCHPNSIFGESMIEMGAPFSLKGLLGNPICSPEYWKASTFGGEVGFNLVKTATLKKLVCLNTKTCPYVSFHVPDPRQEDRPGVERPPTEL
How it was run: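 Ovine COX-1 was mixed with test compound at various concentrations plus heme and held 10 min at 37 °C. Arachidonic acid was then added and the reaction ran another 2 min at 37 °C. PGH₂ was reduced with SnCl₂, and the resulting PGF₂α was quantified by EIA using a broadly specific prostaglandin antibody. Boiled (3 min) enzyme served as background and compound-free samples as control. IC50 taken from at least three experiments.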

Row | Structure (SMILES) | IC50 [1] [µM] | Activity (RAW264.7)
1 | Cc1ccc(C2=C(c3ccc(S(N)(=O)=O)cc3)C(=O)NC2=O)cc1 | > 100 | Non-toxic
2 | COc1ccc(C2=C(c3ccc(S(N)(=O)=O)cc3)C(=O)NC2=O)cc1 | > 100 | Non-toxic
3 | NS(=O)(=O)c1ccc(C2=C(c3ccc(Cl)cc3)C(=O)NC2=O)cc1 | > 100 | Non-toxic
4 | COc1ccc(C2=C(c3ccc(S(N)(=O)=O)cc3)C(=O)N(C)C2=O)cc1 | > 1 | Non-toxic

More lines, main results first:

Row | IC50 [1] [µM] | Structure (SMILES) | Activity (RAW264.7)
5 | > 1 | CN1C(=O)C(c2ccccc2)=C(c2ccc(S(N)(=O)=O)cc2)C1=O | Non-toxic
6 | > 1 | Cc1ccc(C2=C(c3ccc(S(N)(=O)=O)cc3)C(=O)N(C)C2=O)cc1 | Non-toxic
7 | > 1 | CN1C(=O)C(c2ccc(Cl)cc2)=C(c2ccc(S(N)(=O)=O)cc2)C1=O | Non-toxic
8 | 127 | NS(=O)(=O)c1ccc(C2=C(c3ccccc3)C(=O)NC2=O)cc1 | Non-toxic
